Measured values of several laboratories.
pEC50, pIC50: −log10 of the molar value.

CCN(CC)Cc1cc(Nc2ccnc3cc(Cl)ccc23)ccc1O — inhibition (Dengue virus; viral replication, inhibitor; BHK-21, DENV2; 50 µM, 24 h, replicon): 76.3%
CC[C@H](C)[C@H]1C(=O)N2CCC[C@H]2C(=O)O[C@H](C(C)(C)C)C[C@@H](C)C[C@H](O)[C@H](C)C2=N[C@@H](CCC(=O)N[C@@H](Cc3ccc(OC)cc3)C(=O)N(C)[C@@H](C)C(=O)N1C)CS2 — pIC50 (Dengue virus; viral replication; Huh7.5; 24 h): 8.48
CCN(CC)CCNc1ccc(C)c2sc3ccccc3c(=O)c12 — pIC50 (Zaire ebolavirus; viral replication, inhibitor; HeLa): 5.49
Cc1cccc(-n2ncc(Cl)c(Cl)c2=O)c1 — pIC50 (NCI-H23; cell growth or viability, resazurin; 96 h): 6.68
CC1=C(O)C(=O)C=C2C1=CC=C1[C@@]2(C)CC[C@@]2(C)[C@@H]3C[C@](C)(C(=O)O)CC[C@]3(C)CC[C@]12C — pIC50 (Bel-7402; cell growth or viability, MTT; 48 h): 6.10
CC(C)(N)CNC(=O)C[C@H]1CC[C@]2(CC1)OO[C@]1(O2)C2CC3CC(C2)CC1C3 — pIC50 (Zaire ebolavirus; viral replication, inhibitor; HeLa): 5.34
c1ccc([C@@H]2C[C@H]2NC2CCNCC2)cc1 — pEC50 (MOLM-13; cell growth or viability, resazurin; 96 h): 9.04
Nc1ncnc2c([C@@H]3N[C@H](CO)[C@@H](O)[C@H]3O)c[nH]c12 — inhibition (Dengue virus; viral replication; Vero 76, DENV2; 3 µM): 11%
Nc1ncn([C@@H]2O[C@H](CO)[C@@H](O)[C@H]2O)c(=O)n1 — inhibition (Zaire ebolavirus; viral replication, inhibitor; Vero C1008; 50 µM, 72 h): 86%
CCN(CC)Cc1cc(Nc2ccnc3cc(Cl)ccc23)ccc1O — pIC50 (Zaire ebolavirus; viral replication, inhibitor; Huh-7; 24 h): 5.67
CC1=C(O)C(=O)C=C2C1=CC=C1[C@@]2(C)CC[C@@]2(C)[C@@H]3C[C@](C)(C(=O)OCCCn4cc(C=O)c5ccccc54)CC[C@]3(C)CC[C@]12C — pIC50 (Bel-7402; cell growth or viability, MTT; 48 h): 6.11
CCN(CC)CCCC(C)Nc1ccnc2cc(Cl)ccc12 (stereo not drawn) — inhibition (Dengue virus; viral replication, inhibitor; BHK-21, DENV2; 50 µM, 24 h, replicon): 54.8%
